An excerpt weighted towards active compounds, which were near 1.1% of everything screened.
miR-122 sensor: blocks miR-122 activity in Huh7 sensor cells; Huh7 miR-122 Renilla luciferase sensor, 48 h; neutral wells = 0, positive control = 100; activation (reporter increase), % at 12.5 µM; hit rate 0.3% among 340,000;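 active means mean replicate activation score at least 90 and every replicate individually at or above 90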;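 further: higher luciferase means less miR-122 activity so hits act as miR-122 inhibitors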
CAL PDZ FP-1: blocks peptide binding to the human CAL PDZ domain. AID 602252. hit rate 0.92% among 300,000. purified CAL PDZ, TMR-peptide fluorescence polarization, 1 h. inhibition, % at 24.9 µM. Q9HD26;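 active means mean inhibition of at least 30% with at least half of replicates also reaching 30%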
Cneo AK release: Cryptococcus neoformans lysis via adenylate kinase release; C. neoformans lysis, adenylate kinase release luminescence, 4 h; normalised: neutral wells 0, clomiphene wells 100; hit rate 0.2% among 360,000; lysis activity, % at 15 µM;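 active means mean lysis activity across replicates of at least 80%, whatever share of replicates individually reach that level; inactive means mean lysis activity below 80%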
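Assay system: log-phase C. neoformans yeast / Quantity: yeast cell density of 5 × 10^6 cells/mL / Medium: fresh YPD growth medium / Compound: single dose / Timing: static 4 h at 37 °C with compound, 1 h detection / Measured by: adenylate kinase release luminescence / Read-out: lysis from increased AK signal / Benchmarks: Clomiphene as positive lysis control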
CAL PDZ FP-2: blocks peptide binding to human CAL PDZ domain; purified CAL PDZ, TMR-peptide fluorescence polarization, 1 h; inhibition, % at 20 µM; Q9HD26; hit rate 0.02% among 330,000; AID 504414;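 active means highest replicate inhibition of at least 40%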
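Test system: purified CerCALP PDZ construct; Compound dosing: one concentration, 20 µM compound; Also added: TMR-labelled reporter peptide T*-PRC34 bound in PDZ groove; Read-out: inhibition from polarization loss; Controls: unlabelled peptide and DMSO controls; Signal: FP readout, S and P plane fluorescence; Incubation: 1 h at RT.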
PglD DTNB: inhibitors of Campylobacter jejuni PglD acetyltransferase; purified PglD enzyme, DTNB colorimetric CoA detection; inhibition, % at 12.5 µM; hit rate 0.098% among 360,000; AID 602405; in the data active means inhibition above about 16%, passing the limit was not always enough
Numbers stand for hits; ! = not active in a repeat; [ ] = remark or other dose.

How did CCNC(=O)Nc1ccc2c(c1)C(=O)N(C)[C@H]1CC[C@H](CC(=O)Nc3ccccc3F)O[C@@H]1CO2 do in these assays?
miR-122 sensor: inactive; Cneo AK release: inactive; PglD DTNB: inactive

How did COc1ccc(S(=O)(=O)Nc2ccc3c(c2)C(=O)N([C@H](C)CO)C[C@@H](C)[C@H](CN(C)S(=O)(=O)c2cn(C)cn2)O3)cc1 do in these assays?
miR-122 sensor: inactive; Cneo AK release: inactive; PglD DTNB: inactive

How did COCC#Cc1cnc2c(c1)C(=O)N([C@@H](C)CO)C[C@H](C)[C@H](CN(C)C(=O)NC1CCCC1)O2 do in these assays?
miR-122 sensor: inactive; Cneo AK release: inactive; PglD DTNB: inactive

What do the screens show for `CNC[C@@H]1Oc2cc(Br)ccc2S(=O)(=O)N([C@H](C)CO)C[C@H]1C`?
miR-122 sensor: inactive; Cneo AK release: 100!; PglD DTNB: inactive

What do the screens show for `COCC(=O)N1[C@H](CO)[C@H](c2ccccc2)[C@@H]1CNC(=O)c1ccccn1`?
miR-122 sensor: 108[16.7 µM]; Cneo AK release: inactive; PglD DTNB: inactive

What do the screens show for `CCN(CC)C(=O)C1=C(C)N(CCCN2CCCC2=O)C(=O)C(CC(=O)NCCCN(C)C)C1` (stereo unspecified)?
miR-122 sensor: inactive; Cneo AK release: inactive; PglD DTNB: inactive

What do the screens show for `COc1ccc(NC(=O)N2C[C@H](O)COC[C@@H]3O[C@H](CC(=O)N4CCOCC4)CC[C@H]32)cc1`?
miR-122 sensor: inactive; Cneo AK release: inactive; PglD DTNB: inactive

Results for CCc1c(C(=O)Nc2cc(C)cc(C)c2)[nH]c(C)c1C(C)=O ?
miR-122 sensor: 121; CAL PDZ FP-1: inactive; CAL PDZ FP-2: inactive

Results for CN(CC1CCCO1)S(=O)(=O)c1ccc(C(=O)N2CCN(c3ccccc3)CC2)cc1 (stereo unspecified) ?
CAL PDZ FP-1: active; CAL PDZ FP-2: inactive

Results for Cc1ccccc1CNC(=O)c1ccc2ccccc2n1 ?
miR-122 sensor: inactive; CAL PDZ FP-1: 76; Cneo AK release: inactive; CAL PDZ FP-2: inactive; PglD DTNB: inactive

What do the screens show for `C[C@H](CO)N1C[C@H](C)[C@H](CN(C)C(=O)C2CCCCC2)Oc2ncc(C#CC3CCCCC3)cc2C1=O`?
miR-122 sensor: inactive; Cneo AK release: inactive; PglD DTNB: inactive

How did CC(=O)N1[C@@H]2CN(S(=O)(=O)c3ccccc3F)c3ccccc3[C@@H]2[C@@H]1CO do in these assays?
miR-122 sensor: inactive; Cneo AK release: 92; PglD DTNB: inactive

Results for COCCCn1c(SC(C)C(=O)Nc2c(C)n(C)n(-c3ccccc3)c2=O)n[nH]c1=O (stereo unspecified) ?
CAL PDZ FP-1: 43; CAL PDZ FP-2: inactive

What do the screens show for `Cc1nc(N2CCCCC2)nc(N2CCCCC2)c1C=O`?
miR-122 sensor: inactive; CAL PDZ FP-1: inactive; Cneo AK release: inactive; CAL PDZ FP-2: inactive; PglD DTNB: inactive

Results for CCOc1cc(S(=O)(=O)NC2CC(C)(C)NC(C)(C)C2)ccc1Cl ?
miR-122 sensor: inactive; CAL PDZ FP-1: inactive; Cneo AK release: inactive; CAL PDZ FP-2: inactive; PglD DTNB: inactive

Results for CCC(=O)N(C)C[C@@H]1Oc2cc(/C=C/c3ccccc3)ccc2S(=O)(=O)N([C@H](C)CO)C[C@H]1C ?
miR-122 sensor: inactive; Cneo AK release: inactive; PglD DTNB: inactive

What do the screens show for `O=C(Nc1ccc(N2CCN(C(=O)c3ccco3)CC2)cc1)c1ccc(Br)cc1`?
miR-122 sensor: inactive; CAL PDZ FP-1: inactive; Cneo AK release: inactive; CAL PDZ FP-2: inactive; PglD DTNB: inactive

Results for O=C(CCCN1C(=O)c2ccccc2C1=O)NCCCn1ccnc1 ?
miR-122 sensor: inactive; CAL PDZ FP-1: 49; CAL PDZ FP-2: inactive

What do the screens show for `O=C(Nc1cc(Cl)cc(Cl)c1)N1CCCN(Cc2ccccc2)CC1`?
miR-122 sensor: inactive; CAL PDZ FP-1: 37; Cneo AK release: inactive; CAL PDZ FP-2: inactive; PglD DTNB: inactive

Results for N=c1c2ccccc2nnn1-c1ccccc1[N+](=O)[O-] ?
miR-122 sensor: 161; CAL PDZ FP-1: inactive; CAL PDZ FP-2: inactive

What do the screens show for `C[C@H](CO)N1C[C@H](C)[C@@H](CN(C)Cc2ccccc2)OCCCC[C@H](C)Oc2ccc(NS(=O)(=O)c3cccs3)cc2C1=O`?
miR-122 sensor: inactive; Cneo AK release: inactive; PglD DTNB: inactive

How did O=C(Nc1ccc(F)cc1F)c1ccc(S(=O)(=O)NCc2ccco2)cc1 do in these assays?
miR-122 sensor: inactive; CAL PDZ FP-1: 48; Cneo AK release: inactive; CAL PDZ FP-2: inactive; PglD DTNB: inactive

How did CCc1nc2ccccc2c(C(=O)Oc2cccc3cccnc23)c1C do in these assays?
miR-122 sensor: inactive; CAL PDZ FP-1: inactive; Cneo AK release: inactive; CAL PDZ FP-2: inactive; PglD DTNB: inactive

What do the screens show for `COc1ccccc1C(=O)Nc1ccc2c(c1)C(=O)N(C)[C@H]1CC[C@H](CC(=O)NCc3ccc(Cl)c(Cl)c3)O[C@H]1CO2`?
miR-122 sensor: 308[16.7 µM]; Cneo AK release: inactive; PglD DTNB: inactive

What do the screens show for `O=C(CSc1ccccc1)Nc1ccccc1N1CCOCC1`?
miR-122 sensor: inactive; CAL PDZ FP-1: inactive; Cneo AK release: inactive; PglD DTNB: inactive

Results for COc1ccc(NC(=O)Nc2cccc3c2O[C@H](CN(C)Cc2ccncc2)[C@H](C)CN([C@@H](C)CO)C3=O)cc1 ?
miR-122 sensor: inactive; Cneo AK release: inactive; PglD DTNB: 22

How did O=C(N[C@H]1CC[C@@H](CCn2cc(-c3cccnc3)nn2)O[C@@H]1CO)c1ccccc1F do in these assays?
miR-122 sensor: inactive; Cneo AK release: inactive; PglD DTNB: inactive

How did CCOC(=O)c1ccc(NC(=O)CN2C(=O)NC3(CCC(C)CC3)C2=O)cc1 (stereo unspecified) do in these assays?
miR-122 sensor: inactive; Cneo AK release: inactive; CAL PDZ FP-2: inactive; PglD DTNB: inactive

How did COc1ccccc1C#Cc1ccc2c(c1)O[C@H](CN(C)C(C)=O)[C@H](C)CN([C@@H](C)CO)S2(=O)=O do in these assays?
miR-122 sensor: inactive; Cneo AK release: 104; PglD DTNB: inactive

Results for CC(CC(=O)O)CC(=O)Nc1nncs1 (stereo unspecified) ?
miR-122 sensor: inactive; CAL PDZ FP-1: 53; Cneo AK release: inactive; CAL PDZ FP-2: inactive; PglD DTNB: inactive

What do the screens show for `O=C(Nc1ccc(N2CCN(C(=O)c3ccco3)CC2)cc1)c1cc(Br)ccc1Cl`?
miR-122 sensor: inactive; CAL PDZ FP-1: 48.8; Cneo AK release: inactive; CAL PDZ FP-2: inactive; PglD DTNB: inactive

Results for COc1ccc(S(=O)(=O)N(C)C[C@@H]2OCCCC[C@@H](C)Oc3ccc(NC(=O)Nc4c(C)noc4C)cc3C(=O)N([C@@H](C)CO)C[C@H]2C)cc1 ?
miR-122 sensor: inactive; Cneo AK release: inactive; PglD DTNB: inactive

How did O=C(COC(=O)C1=COCCO1)Nc1ncc(C(F)(F)F)cc1Cl do in these assays?
miR-122 sensor: inactive; CAL PDZ FP-1: inactive; Cneo AK release: inactive; CAL PDZ FP-2: inactive; PglD DTNB: inactive

Results for O=C(Nc1ccccc1C(=O)O)c1cccc(N2C(=O)c3ccccc3C2=O)c1 ?
CAL PDZ FP-1: 51; Cneo AK release: inactive; CAL PDZ FP-2: inactive; PglD DTNB: inactive
